According to ChEMBL document CHEMBL1777792, “Synthesis and evaluation of indole-based new scaffolds for antimicrobial activities--identification of promising candidates” (Bioorg Med Chem Lett, 2011):

Tests used:
Candida albicans [1] = experiment: Antifungal activity against Candida albicans in yeast extract-peptone-glucose medium at 375 ug/ml after 48 hrs by disc diffusion assay; assay type: functional; conditions: read-out: DIZ
In short: (§1)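 C. albicans cells at a set number were spread on YEPD agar, either plain or containing the cell-wall disruptant named in the line (SDS, Congo red or calcofluor white). Compound solution, or the reference solvent as control, was spotted onto 0.5 cm discs placed on the lawn. Plates were incubated at 30 °C and the inhibition zone diameter was measured.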

Candida albicans [2] = experiment: Antifungal activity against Candida albicans in yeast extract-peptone-glucose medium at 375 ug/ml after 48 hrs by disc diffusion assay in presence of 100 ug/ml of calcofluor white; assay type: functional; in short: as §1
Candida albicans [3] = experiment: Antifungal activity against Candida albicans in yeast extract-peptone-glucose medium at 375 ug/ml after 48 hrs by disc diffusion assay in presence of 150 ug/ml of congo red; assay type: functional; in short: as §1
Candida albicans [4] = experiment: Antifungal activity against Candida albicans in yeast extract-peptone-glucose medium at 375 ug/ml after 48 hrs by disc diffusion assay in presence of 0.01% of sodium dodecylsulphate; assay type: functional; conditions: read-out: DIZ; in short: as §1
Escherichia coli [5] = experiment: Antibacterial activity against Escherichia coli harboring ampicillin-resistance gene encoding plasmid at 500 ug/ml after 24 hrs by disc diffusion assay; assay type: functional; conditions: read-out: DIZ
In short: (§2)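 Disc diffusion used an E. coli strain carrying a plasmid that encodes an ampicillin-resistance gene. Inhibition zone diameters were recorded and compared against the corresponding solvent controls.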

Candida albicans [6] = experiment: Antifungal activity against Candida albicans in yeast extract-peptone-glucose medium at 375 ug/ml after 48 hrs by disc diffusion assay in presence of rhodamine 6G
Escherichia coli [7] = experiment: Antibacterial activity against Escherichia coli harboring ampicillin-resistance gene encoding plasmid at 375 ug/ml after 24 hrs by disc diffusion assay; assay type: functional; conditions: read-out: DIZ; in short: as §2
Candida albicans [8] = experiment: Antifungal activity against Candida albicans in synthetic dextrose minimal medium after 48 hrs by ELISA based serial dilution method
Candida albicans [9] = experiment: Antifungal activity against Candida albicans in yeast extract-peptone-glucose medium at 428 ug/ml after 48 hrs by disc diffusion assay; assay type: functional; conditions: read-out: DIZ
In short: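 Solid-phase assay on YEPD agar spread with a set number of C. albicans cells. Compound solution and reference solvent spotted onto 0.5 cm discs. Plates incubated at 30 °C, and inhibition zone diameter measured against solvent control.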

Candida albicans [10] = experiment: Antifungal activity against Candida albicans in yeast extract-peptone-glucose medium at 428 ug/ml after 48 hrs by disc diffusion assay in presence of 100 ug/ml of calcofluor white; assay type: functional
In short: (§3)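 Disc diffusion on YEPD agar containing a cell-wall-disrupting agent (SDS, Congo red or calcofluor white) and spread with a set number of C. albicans cells. Compound and reference solvent spotted on 0.5 cm discs. Incubated at 30 °C, then inhibition zone diameter measured against solvent.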

Candida albicans [11] = experiment: Antifungal activity against Candida albicans in yeast extract-peptone-glucose medium at 428 ug/ml after 48 hrs by disc diffusion assay in presence of 150 ug/ml of congo red; assay type: functional; in short: as §3
Candida albicans [12] = experiment: Antifungal activity against Candida albicans in yeast extract-peptone-glucose medium at 428 ug/ml after 48 hrs by disc diffusion assay in presence of 0.01% of sodium dodecylsulphate; assay type: functional; conditions: read-out: DIZ; in short: as §3
Escherichia coli [13] = experiment: Antibacterial activity against Escherichia coli harboring ampicillin-resistance gene encoding plasmid at 428 ug/ml after 24 hrs by disc diffusion assay; assay type: functional; conditions: read-out: DIZ; in short: as §2
Candida albicans [14] = experiment: Antifungal activity against Candida albicans in yeast extract-peptone-glucose medium at 428 ug/ml after 48 hrs by disc diffusion assay in presence of rhodamine 6G
Escherichia coli [15] = experiment: Antibacterial activity against Escherichia coli harboring ampicillin-resistance gene encoding plasmid at 300 ug/ml after 24 hrs by disc diffusion assay; assay type: functional; conditions: read-out: DIZ; in short: as §2
Candida albicans [16] = experiment: Antifungal activity against Candida albicans in yeast extract-peptone-glucose medium at 300 ug/ml after 48 hrs by disc diffusion assay in presence of 150 ug/ml of congo red; assay type: functional; in short: as §1
Candida albicans [17] = experiment: Antifungal activity against Candida albicans in yeast extract-peptone-glucose medium at 300 ug/ml after 48 hrs by disc diffusion assay in presence of 0.01% of sodium dodecylsulphate; assay type: functional; conditions: read-out: DIZ; in short: as §1
Candida albicans [18] = experiment: Antifungal activity against Candida albicans in yeast extract-peptone-glucose medium at 300 ug/ml after 48 hrs by disc diffusion assay in presence of […]; assay type: functional
In short: (§4)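 This is a C. albicans disc diffusion on YEPD agar containing rhodamine 6G, a substrate of the Cdr1p/Cdr2p ATP-dependent efflux pumps, to test for enhanced R6G toxicity. A set number of cells was spread, and 0.5 cm discs were spotted with compound solution or reference solvent. Plates were incubated at 30 °C and the zone diameter was measured.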

Candida albicans [19] = experiment: Antifungal activity against Candida albicans in yeast extract-peptone-glucose medium at 374 ug/ml after 48 hrs by disc diffusion assay in presence of 150 ug/ml of congo red; assay type: functional; in short: as §3
Candida albicans [20] = experiment: Antifungal activity against Candida albicans in yeast extract-peptone-glucose medium at 374 ug/ml after 48 hrs by disc diffusion assay in presence of 0.01% of sodium dodecylsulphate; assay type: functional; conditions: read-out: DIZ; in short: as §3
Escherichia coli [21] = experiment: Antibacterial activity against Escherichia coli harboring ampicillin-resistance gene encoding plasmid at 250 ug/ml after 24 hrs by disc diffusion assay; assay type: functional; conditions: read-out: DIZ; in short: as §2
Candida albicans [22] = experiment: Antifungal activity against Candida albicans in yeast extract-peptone-glucose medium at 374 ug/ml after 48 hrs by disc diffusion assay in presence of rhodamine 6G
Escherichia coli [23] = experiment: Antibacterial activity against Escherichia coli harboring ampicillin-resistance gene encoding plasmid at 450 ug/ml after 24 hrs by disc diffusion assay; assay type: functional; conditions: read-out: DIZ; in short: as §2
Candida albicans [24] = experiment: Antifungal activity against Candida albicans in yeast extract-peptone-glucose medium at 450 ug/ml after 48 hrs by disc diffusion assay; assay type: functional; conditions: read-out: DIZ; in short: as §1
Candida albicans [25] = experiment: Antifungal activity against Candida albicans in yeast extract-peptone-glucose medium at 450 ug/ml after 48 hrs by disc diffusion assay in presence of 100 ug/ml of calcofluor white; assay type: functional; in short: as §1
Candida albicans [26] = experiment: Antifungal activity against Candida albicans in yeast extract-peptone-glucose medium at 450 ug/ml after 48 hrs by disc diffusion assay in presence of 150 ug/ml of congo red; assay type: functional; in short: as §1
Candida albicans [27] = experiment: Antifungal activity against Candida albicans in yeast extract-peptone-glucose medium at 450 ug/ml after 48 hrs by disc diffusion assay in presence of 0.01% of sodium dodecylsulphate; assay type: functional; conditions: read-out: DIZ; in short: as §1
Candida albicans [28] = experiment: Antifungal activity against Candida albicans in yeast extract-peptone-glucose medium at 450 ug/ml after 48 hrs by disc diffusion assay in presence of […]; assay type: functional; in short: as §4

For O=C(C(=O)N1CCOCC1)c1cn(CCCn2cc(C(=O)C(=O)N3CCOCC3)c3ccccc32)c2ccccc12, the zone of inhibition at 375 µg/mL (Candida albicans [1]) was 7 mm, the “diameter of the inhibition zone (DIZ)” value (Candida albicans [2]) was 6.5 mm and the “diameter of the inhibition zone (DIZ)” value (Candida albicans [3]) was 8 mm. For the same molecule, the zone of inhibition at 375 µg/mL (Candida albicans [4]) was 8.5 mm, the zone of inhibition at 500 µg/mL (Escherichia coli [5]) was 6 mm and the “diameter of the inhibition zone (DIZ)” value (Candida albicans [6]) was 7.5 mm.

O=C(C(=O)N1CCOCC1)c1cn(CCCCCn2cc(C(=O)C(=O)N3CCOCC3)c3ccccc32)c2ccccc12 was tested, and the zone of inhibition at 375 µg/mL (Escherichia coli [7]) was 8.5 mm, the zone of inhibition at 375 µg/mL (Candida albicans [1]) was 7.5 mm and the “diameter of the inhibition zone (DIZ)” value (Candida albicans [2]) was 7.5 mm. For the same molecule, the “diameter of the inhibition zone (DIZ)” value (Candida albicans [3]) was 7 mm, the zone of inhibition at 375 µg/mL (Candida albicans [4]) was 7 mm and the IC50 (Candida albicans [8]) was 340 µM. For the same molecule, the “diameter of the inhibition zone (DIZ)” value (Candida albicans [6]) was 8 mm.

O=C(C(=O)N1CCCC1)c1cn(CCCn2cc(C(=O)C(=O)N3CCCC3)c3ccccc32)c2ccccc12 was tested, and the zone of inhibition at 428 µg/mL (Candida albicans [9]) was 7.5 mm, the “diameter of the inhibition zone (DIZ)” value (Candida albicans [10]) was 6.5 mm and the “diameter of the inhibition zone (DIZ)” value (Candida albicans [11]) was 5.5 mm. It also gave a zone of inhibition at 428 µg/mL (Candida albicans [12]) of 6.5 mm, a zone of inhibition at 428 µg/mL (Escherichia coli [13]) of 8 mm and an IC50 (Candida albicans [8]) of 465 µM. The “diameter of the inhibition zone (DIZ)” value (Candida albicans [14]) was 6.5 mm.

With O=C(C(=O)N1CCCCC1)c1cn(Cc2ccc(Cn3cc(C(=O)C(=O)N4CCCCC4)c4ccccc43)cc2)c2ccccc12 the zone of inhibition at 300 µg/mL (Escherichia coli [15]) was 9 mm, the “diameter of the inhibition zone (DIZ)” value (Candida albicans [16]) was 7.5 mm and the zone of inhibition at 300 µg/mL (Candida albicans [17]) was 7.5 mm. For the same molecule, the “diameter of the inhibition zone (DIZ)” value (Candida albicans [18]) was 6 mm.

For O=C(C(=O)N1CCCCC1)c1cn(CCCn2cc(C(=O)C(=O)N3CCCCC3)c3ccccc32)c2ccccc12, the “diameter of the inhibition zone (DIZ)” value (Candida albicans [19]) was 6.5 mm, the zone of inhibition at 374 µg/mL (Candida albicans [20]) was 7.5 mm and the zone of inhibition at 250 µg/mL (Escherichia coli [21]) was 9.5 mm. The “diameter of the inhibition zone (DIZ)” value (Candida albicans [22]) was 6.5 mm.

For O=C(C(=O)N1CCCCC1)c1cn(CCCCCn2cc(C(=O)C(=O)N3CCCCC3)c3ccccc32)c2ccccc12, the zone of inhibition at 450 µg/mL (Escherichia coli [23]) was 8.5 mm, the zone of inhibition at 450 µg/mL (Candida albicans [24]) was 6 mm and the “diameter of the inhibition zone (DIZ)” value (Candida albicans [25]) was 6.5 mm. For the same molecule, the “diameter of the inhibition zone (DIZ)” value (Candida albicans [26]) was 7 mm, the zone of inhibition at 450 µg/mL (Candida albicans [27]) was 6.5 mm and the “diameter of the inhibition zone (DIZ)” value (Candida albicans [28]) was 6.5 mm.

For O=C(C(=O)N1CCCC1)c1cn(CCCCCn2cc(C(=O)C(=O)N3CCCC3)c3ccccc32)c2ccccc12, the zone of inhibition at 375 µg/mL (Candida albicans [1]) was 5.5 mm, the “diameter of the inhibition zone (DIZ)” value (Candida albicans [2]) was 5.5 mm and the “diameter of the inhibition zone (DIZ)” value (Candida albicans [3]) was 8 mm. The zone of inhibition at 375 µg/mL (Candida albicans [4]) was 6 mm, the zone of inhibition at 500 µg/mL (Escherichia coli [5]) was 8 mm and the “diameter of the inhibition zone (DIZ)” value (Candida albicans [6]) was 6.5 mm.
